Type in all cases: functional
In one assay the test system is LNCaP. Put plainly: Antiproliferative activity against human LNCAP cells assessed as reduction in cell growth incubated for 96 hrs by propidium iodide based 2D monolayer assay. The gist of the method:
(§1)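 After 24 h recovery, compound in medium or medium alone (control wells) was added at 10 half-log concentrations from 0.0032 to 100 µM, in triplicate, with at most 0.3% DMSO. After 96 h, wells were PBS-washed, stained with 7 µg/ml PI and 0.1% Triton X-100, and fluorescence read at 530/620 nm. IC50 came from a 4-parameter fit, geometric mean.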

Another assay concerns CWR22R. Put plainly: Antiproliferative activity against human 22Rv1 cells assessed as reduction in cell growth incubated for 96 hrs by propidium iodide based 2D monolayer assay. The conditions noted are these: 22Rv1, 96 h. The essentials:
as §1

A further assay relates to DU-145. Description: Antiproliferative activity against human DU145 cells assessed as reduction in cell growth incubated for 96 hrs by propidium iodide based 2D monolayer assay. To be noted: DU-145, 96 h. The gist of the method:
as §1

The test system of the next assay is VCaP. Put plainly: Antiproliferative activity against human VCaP cells assessed as reduction in cell growth incubated for 96 hrs by propidium iodide based 2D monolayer assay. The essentials: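 VCaP cells in RPMI 1640 with 10% FCS at 37 °C, 5% CO2, seeded 4,000–20,000 cells/well and left 24 h before dosing. Compounds from DMSO stocks were diluted in half-log steps in medium, 10 concentrations 0.0032–100 μM, triplicate wells, max 0.3% DMSO. After 96 h, cells were washed, stained with 7 μg/ml propidium iodide plus 0.1% Triton X-100 for 1–2 h at room temperature, and fluorescence read at ex 530/em 620 nm.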

As to `CC1(C)C(=O)N(c2cccc(S(F)(F)(F)(F)F)c2)C(=S)N1c1ccc(C(F)(F)F)cc1`, the concentration for half-maximal inhibition (IC50) worked out at 5.2 µM in the assay with LNCaP, 22.4 µM in the assay with CWR22R, 39.8 µM in the assay on DU-145 and 54.2 µM in the assay with VCaP.
The corresponding values for `CC1(C)C(=O)N(c2ccc([N+](=O)[O-])c(C(F)(F)F)c2)C(=S)N1c1cccc(S(F)(F)(F)(F)F)c1` are 100 µM, 100 µM, 100 µM and 100 µM.
For `CC1(C)C(=O)N(c2ccc([N+](=O)[O-])c(C(F)(F)F)c2)C(=S)N1c1ccc(S(F)(F)(F)(F)F)cc1` the same measures were 13 µM, 100 µM, 100 µM and 100 µM.
For `CC1(C)C(=O)N(c2ccc([N+](=O)[O-])cc2C(F)(F)F)C(=S)N1c1ccc(S(F)(F)(F)(F)F)cc1` the same measures were 100 µM, 100 µM, 100 µM and 100 µM.
Turning to `CC1(C)C(=O)N(c2ccc(C#N)c(C(F)(F)F)c2)C(=S)N1c1cccc(S(F)(F)(F)(F)F)c1`, the IC50 amounted to 6.9 µM with LNCaP, 100 µM in the assay on CWR22R, 100 µM in the assay with DU-145 and 100 µM with VCaP.
For the molecule `CNC(=O)c1ccc(N2C(=S)N(c3cccc(S(F)(F)(F)(F)F)c3)C(=O)C2(C)C)cc1F`, the IC50 was found to be 25.1 µM with LNCaP, 37.3 µM with CWR22R, 51.1 µM in the assay on DU-145 and 55.8 µM in the assay with VCaP.
For the molecule `CC(O)(CSc1cc(C(F)(F)F)cc(C(F)(F)F)c1)C(=O)Nc1cccc(S(F)(F)(F)(F)F)c1` (centres undefined), the IC50 in the assay with LNCaP came to 4.8 µM; with CWR22R it was 4.4 µM; in the assay with DU-145, 9.4 µM; in the assay on VCaP it was 4 µM.
Turning to `CC1(C)C(=O)N(c2ccc(S(F)(F)(F)(F)F)cc2)C(=S)N1c1cccc(C(F)(F)F)c1`, the IC50 in the assay with LNCaP came out at 8.8 µM; in the assay on CWR22R, 59.6 µM; with DU-145, 100 µM; with VCaP, 100 µM.
On to `CC1(C)C(=O)N(c2ccc(S(F)(F)(F)(F)F)cc2)C(=S)N1c1ccc(C(F)(F)F)cc1`, for which the IC50 turned out to be 47.4 µM in the assay with LNCaP, 100 µM in the assay with CWR22R, 100 µM in the assay on DU-145 and 100 µM in the assay with VCaP.
Take `CNC(=O)c1ccc(N2C(=S)N(c3ccc(S(F)(F)(F)(F)F)cc3)C(=O)C2(C)C)cc1F`: the IC50 is 23 µM in the assay with LNCaP, 32.1 µM with CWR22R, 41.6 µM with DU-145 and 31.6 µM with VCaP.
The corresponding values for `CC1(C)C(=O)N(c2ccc([N+](=O)[O-])cc2C(F)(F)F)C(=S)N1c1cccc(S(F)(F)(F)(F)F)c1` are 5.3 µM, 43.9 µM, 100 µM and 100 µM.
The corresponding values for `CC(O)(CSc1cccc(C(F)(F)F)c1)C(=O)Nc1cccc(S(F)(F)(F)(F)F)c1` (racemic) are 12.7 µM, 12.9 µM, 19.1 µM and 20.2 µM.
For `CC(O)(CSc1ccc(S(F)(F)(F)(F)F)cc1)C(=O)Nc1cccc(S(F)(F)(F)(F)F)c1` (racemic) the same measures were 12.7 µM, 13.1 µM, 24.8 µM and 24.1 µM.
Turning to `CC(O)(CSc1ccccc1C(F)(F)F)C(=O)Nc1ccc(S(F)(F)(F)(F)F)cc1` (racemic), the IC50 came to 12.3 µM in the assay on LNCaP, 13.2 µM in the assay with CWR22R, 15.8 µM with DU-145 and 21 µM with VCaP.
For `CC(O)(CSc1ccc(S(F)(F)(F)(F)F)cc1)C(=O)Nc1ccc([N+](=O)[O-])c(C(F)(F)F)c1` (racemic), the IC50 in the assay with LNCaP worked out at 8.7 µM; in the assay on CWR22R, 9.2 µM; in the assay with DU-145 it was 13.9 µM; in the assay with VCaP it was 10.1 µM.
For `CC(O)(CSc1cccc(S(F)(F)(F)(F)F)c1)C(=O)Nc1ccc(C#N)cc1C(F)(F)F` (racemic) the same measures were 17.6 µM, 21.6 µM, 37.4 µM and 30.8 µM.
The corresponding values for `CC(O)(CSc1ccc(C(F)(F)F)cc1)C(=O)Nc1ccc(S(F)(F)(F)(F)F)cc1` (racemic) are 17 µM, 14.8 µM, 28.8 µM and 24.8 µM.
Consider `CC(O)(CSc1ccccc1OC(F)(F)F)C(=O)Nc1ccc(S(F)(F)(F)(F)F)cc1` (racemic), for which the IC50 in the assay with LNCaP was found to be 10.6 µM; in the assay on CWR22R, 15 µM; in the assay with DU-145 it was 29 µM; in the assay on VCaP, 10.1 µM.
For `CC(O)(CSc1cccc(C(F)(F)F)c1)C(=O)Nc1ccc(S(F)(F)(F)(F)F)cc1` (racemic) the same measures were 18.3 µM, 23.4 µM, 26.2 µM and 18.8 µM.
The corresponding values for `CC(O)(CSc1cccc(S(F)(F)(F)(F)F)c1)C(=O)Nc1ccc([N+](=O)[O-])c(C(F)(F)F)c1` (racemic) are 8.6 µM, 8.8 µM, 13.9 µM and 9.8 µM.
The corresponding values for `CC(O)(CSc1ccc(F)cc1)C(=O)Nc1ccc(S(F)(F)(F)(F)F)cc1` (racemic) are 12.5 µM, 13.5 µM, 25.4 µM and 23 µM.
As to `CC(O)(CSc1ccc(C(F)(F)F)cc1)C(=O)Nc1cccc(S(F)(F)(F)(F)F)c1` (racemic), the 50% inhibitory concentration (IC50) in the assay with LNCaP was determined as 17.5 µM; in the assay on CWR22R, 26.9 µM; with DU-145 it was 27.2 µM; with VCaP, 27.3 µM.
For `CC(O)(CSc1ccc(C(F)(F)F)cn1)C(=O)Nc1ccc(S(F)(F)(F)(F)F)cc1` (racemic) the same measures were 12.3 µM, 20 µM, 30.7 µM and 19 µM.
The corresponding values for `CC(O)(CSc1ccc(S(F)(F)(F)(F)F)cc1)C(=O)Nc1ccc([N+](=O)[O-])cc1C(F)(F)F` (racemic) are 10.3 µM, 13.1 µM, 14.5 µM and 26.3 µM.
Consider `CC(O)(CSc1ccc(S(F)(F)(F)(F)F)cc1)C(=O)Nc1ccc(C#N)cc1C(F)(F)F` (racemic), for which the IC50 was 15.1 µM in the assay with LNCaP, 13.2 µM in the assay on CWR22R, 17.7 µM in the assay on DU-145 and 20.5 µM in the assay with VCaP.
For `CC(O)(CSc1cccc(OC(F)(F)F)c1)C(=O)Nc1ccc(S(F)(F)(F)(F)F)cc1` (racemic) the same measures were 12.8 µM, 14 µM, 23.8 µM and 13.8 µM.
Turning to `CC(O)(CSc1cccc(S(F)(F)(F)(F)F)c1)C(=O)Nc1ccc([N+](=O)[O-])cc1C(F)(F)F` (racemic), the half-maximal inhibitory concentration (IC50) turned out to be 12.7 µM with LNCaP, 17.5 µM in the assay with CWR22R, 18.9 µM in the assay on DU-145 and 28.8 µM in the assay with VCaP.
In the case of `CC(O)(CSc1cccc(S(F)(F)(F)(F)F)c1)C(=O)Nc1ccc(C#N)c(C(F)(F)F)c1` (racemic), the IC50 with LNCaP was determined as 14.5 µM; in the assay on CWR22R it was 20.4 µM; in the assay on DU-145 it was 32.7 µM; with VCaP, 31.7 µM.
For `CC(O)(CSc1ccc(OC(F)(F)F)cc1)C(=O)Nc1ccc(S(F)(F)(F)(F)F)cc1` (racemic) the same measures were 16.1 µM, 14.9 µM, 12.5 µM and 16 µM.
Take `CC(O)(CSc1cccc(S(F)(F)(F)(F)F)c1)C(=O)Nc1ccc(S(F)(F)(F)(F)F)cc1` (racemic): the IC50 amounted to 25 µM with LNCaP, 17.7 µM with CWR22R, 17.3 µM with DU-145 and 28.2 µM in the assay with VCaP.
The corresponding values for `CC(O)(CSc1ccc(S(F)(F)(F)(F)F)cc1)C(=O)Nc1ccc(S(F)(F)(F)(F)F)cc1` (racemic) are 18.3 µM, 24.4 µM, 22.3 µM and 28 µM.
For `CC(O)(CSc1cc(C(F)(F)F)cc(C(F)(F)F)c1)C(=O)Nc1ccc(S(F)(F)(F)(F)F)cc1` (racemic), the IC50 is 17.6 µM with LNCaP, 15.8 µM in the assay on CWR22R, 29.7 µM in the assay with DU-145 and 19.4 µM in the assay with VCaP.
For `CC(O)(CSc1ccccc1C(F)(F)F)C(=O)Nc1cccc(S(F)(F)(F)(F)F)c1` (racemic) the same measures were 12.3 µM, 13.2 µM, 15.8 µM and 21 µM.
In the case of `CC(O)(CSc1cccc(S(F)(F)(F)(F)F)c1)C(=O)Nc1cccc(S(F)(F)(F)(F)F)c1` (racemic), the IC50 is 12.9 µM in the assay with LNCaP, 17.2 µM in the assay on CWR22R, 30.3 µM in the assay on DU-145 and 29 µM with VCaP.
The corresponding values for `CC(O)(CSc1ccc(S(F)(F)(F)(F)F)cc1)C(=O)Nc1ccc(C#N)c(C(F)(F)F)c1` (racemic) are 16.9 µM, 18.1 µM, 27.9 µM and 30.2 µM.
The corresponding values for `CC(O)(CSc1ccc(F)cc1)C(=O)Nc1cccc(S(F)(F)(F)(F)F)c1` (racemic) are 26.9 µM, 30.2 µM, 38.5 µM and 21.9 µM.

For the origin of these results see ChEMBL document CHEMBL4364301 (Eur J Med Chem, 2019).
